Test results: ChEMBL document CHEMBL1671857, “Inducible resistance of fish bacterial pathogens to the antimicrobial peptide cecropin B” (2008)
Calls of active or inactive are those of the source. No cut-off for these calls is given here.

Assays:
Pseudomonas fluorescens [1] = assay: Antimicrobial activity against Pseudomonas fluorescens selected after 20 ug/ml of drug exposure; assay type: functional
In short: (§1)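 Bacteria were grown 16 h in broth with cecropin B at a concentration chosen empirically to allow growth to mid-log (OD600 ~0.4). Cultures were then diluted to 1 × 10^7 CFU/ml and the MIC was determined by the 16-h OD570 growth-curve area method. Mean ± SD of three experiments, each in triplicate.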

Vibrio anguillarum 775 [2] = assay: Antimicrobial activity against Vibrio anguillarum 775 infected in medaka fish assessed as mortality at 120 ug/ml by immersion challenge assay; assay type: functional
In short: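 Groups of 20 medaka, 7–8 months old, were immersed 90 min in PBS (pH 7.3, 1.0% NaCl) containing 1 × 10^5 CFU/ml V. anguillarum, either unexposed or pre-exposed to 120 μg/ml cecropin B. Cumulative mortality was recorded over 14 days. Three separate experiments, mean ± SD.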

Yersinia ruckeri [3] = assay: Antimicrobial activity against Yersinia ruckeri; assay type: functional
In short: (§2)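 Exponential-phase cultures (overnight broth diluted 1:1,000) in tryptic soy broth, with 1% NaCl added for vibrios, at 25°C. Cultures at 1 × 10^7 CFU/ml were mixed with an equal volume of medium containing cecropin B and shaken at 200 rpm. OD570 was read every 4 h over 16 h. Growth-curve area (Simpson's rule) was divided by the drug-free control to give a fractional area. MIC is the x-intercept of the trend line of fractional area versus concentration. Mean ± SD of three experiments, each in triplicate.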

Yersinia ruckeri [4] = assay: Antimicrobial activity against Yersinia ruckeri assessed as increase in bacterial survival at 100 ug/ml by broth culture growth inhibition assay; assay type: functional
In short: (§3)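 Broth growth-inhibition assay in tryptic soy broth (1% NaCl for vibrios) at 25°C, 200 rpm. Cultures started at 1 × 10^7 CFU/ml and were mixed 1:1 with cecropin B-containing medium. OD570 was read every 4 h for 16 h. Fractional survival is the area under the growth curve (Simpson's rule) relative to the untreated control.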

Vibrio vulnificus [5] = assay: Antimicrobial activity against Vibrio vulnificus selected after 70 ug/ml of drug exposure; assay type: functional; in short: as §1
CHSE-214 [6] = assay: Antimicrobial activity against compound-exposed Vibrio anguillarum 775 infected in CHSE-214 cells assessed as increase in adhesion to cells at 120 ug/ml after 60 mins relative to control; assay type: functional, cell-based
In short: (§4)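 CHSE-214 cells (CO2-independent medium, 10% FBS, 20°C, no antibiotics) at 80% confluence were incubated with mid-log V. anguillarum (unexposed or cecropin B-exposed) at an MOI of 100 for 0–90 min at ~22°C. Monolayers were washed twice in PBS and lysed with 1% Triton X-100, and lysates were plated. Adherent bacteria were counted per CHSE-214 cell.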

Pseudomonas fluorescens [7] = assay: Antimicrobial activity against Pseudomonas fluorescens; assay type: functional; in short: as §2
CHSE-214 [8] = assay: Antimicrobial activity against compound-exposed Vibrio anguillarum 775 infected in CHSE-214 cells assessed as increase in adhesion to cells at 120 ug/ml after 90 mins relative to control; assay type: functional, cell-based; in short: as §4
Vibrio anguillarum 775 [9] = assay: Antimicrobial activity against Vibrio anguillarum 775 assessed as increase in bacterial survival at 100 ug/ml by broth culture growth inhibition assay; assay type: functional; in short: as §3
Vibrio vulnificus [10] = assay: Antimicrobial activity against Vibrio vulnificus; assay type: functional; in short: as §2
Yersinia ruckeri [11] = assay: Antimicrobial activity against Yersinia ruckeri assessed as appearance of ridges on outer surface of the bacterial cell at 90 ug/ml by SEM; assay type: functional
In short: (§5)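 Exponential-phase broth cultures, with or without prior cecropin B exposure, were adhered 10 min at room temperature to poly-L-lysine-coated chips. Chips were fixed in 2% glutaraldehyde in cacodylate buffer for 30 min, then in 1% osmium tetroxide overnight. Samples were dehydrated through an ethanol series, critical-point dried, gold sputter-coated and examined by scanning electron microscopy.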

CHSE-214 [12] = assay: Antimicrobial activity against compound-exposed Vibrio anguillarum 775 infected in CHSE-214 cells assessed as increase in adhesion to cells at 120 ug/ml after 30 mins relative to control; assay type: functional, cell-based; in short: as §4
Vibrio vulnificus [13] = assay: Antimicrobial activity against Vibrio vulnificus assessed as appearance of rugose membrane shape at 70 ug/ml by SEM; assay type: functional, organism-based; in short: as §5
Vibrio vulnificus [14] = assay: Antimicrobial activity against Vibrio vulnificus assessed as reduced cell size at 70 ug/ml by SEM; assay type: functional, organism-based; in short: as §5
[15] = Antimicrobial activity against Vibrio anguillarum 775 selected after passage with 120 ug/ml of compound; assay type: functional
[16] = Antimicrobial activity against Vibrio anguillarum 775 selected after 120 ug/ml of drug exposure; assay type: functional; in short: as §1
[17] = Antimicrobial activity against Vibrio anguillarum 775; assay type: functional; in short: as §2
Vibrio vulnificus [18] = assay: Antimicrobial activity against Vibrio vulnificus assessed as increase in bacterial survival at 100 ug/ml by broth culture growth inhibition assay; assay type: functional, organism-based; in short: as §3
Vibrio anguillarum 775 [19] = assay: Antimicrobial activity against Vibrio anguillarum 775 assessed as reduction in extracellular product secreted by cells at 120 ug/ml; assay type: functional; in short: as §5
Vibrio vulnificus [20] = assay: Antimicrobial activity against Vibrio vulnificus assessed as loss of flagella at 70 ug/ml by SEM; assay type: functional, organism-based; in short: as §5

H-KWKVFKKIEKMGRNIRNGIVKAGPAIAVLGEAKAL-NH2 [CECROPIN B]
MIC (Pseudomonas fluorescens [1]): 24 µg/mL
Activity (Vibrio anguillarum 775 [2]): inactive
MIC (Yersinia ruckeri [3]): 100 µg/mL
Activity (Yersinia ruckeri [4]): inactive
MIC (Vibrio vulnificus [5]): 136 µg/mL
Activity (CHSE-214 [6]): inactive
MIC (Pseudomonas fluorescens [7]): 25 µg/mL
Activity (CHSE-214 [8]): inactive
Activity (Vibrio anguillarum 775 [9]): inactive
MIC (Vibrio vulnificus [10]): 85 µg/mL
Activity (Yersinia ruckeri [11]): inactive
Activity (CHSE-214 [12]): inactive
Activity (Vibrio vulnificus [13]): inactive
Activity (Vibrio vulnificus [14]): inactive
MIC [15]: 142 µg/mL
MIC [16]: 209 µg/mL
MIC [17]: 147 µg/mL
Activity (Vibrio vulnificus [18]): inactive
Activity (Vibrio anguillarum 775 [19]): inactive
Activity (Vibrio vulnificus [20]): inactive
